Calls of active or inactive are those of the source. The rule behind the calls is not given here.
Columns and labels:
[1] = tested on: HeLa; assay: Effect on cyclin B expression in human HeLa cells at 250 to 500 nM after 24 hrs by Western blot analysis; type: functional, cell-based
How it was run: (§1)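 HeLa cells treated for 24 or 48 h, washed twice with ice-cold PBS and lysed on ice 30 min; lysates spun at 15000 ×g, 4 °C. Protein (20 μg) resolved by SDS–PAGE on 7.5–15% gels and blotted to PVDF. Specific primary antibodies for 2 h at room temperature, then peroxidase secondary for 60 min, ECL detection. Membranes stripped and reprobed for β-actin as loading control.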

[2] = tested on: LoVo; assay: Antiproliferative activity against human LoVo cells after 72 hrs by MTT assay; type: functional, cell-based
How it was run: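 Cells seeded at 8 × 10³ per well and incubated 18 h at 37 °C, 5% CO₂, then exposed to a range of compound concentrations for 72 h at 37 °C. Jurkat and HL-60 were grown in RPMI-1640, the others in DMEM, with penicillin, streptomycin and 10% FBS. DMSO stocks (10 mM); DMSO ≤0.25% final. Viability by MTT. […] Mean ± SE of ≥3 independent experiments.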

[3] = species: Bos taurus; assay: Displacement of [3H]colchicine from tubulin in bovine brain at 5 uM DEAE-cellulose filter method
[4] = Antiproliferative activity against human vinblastine-resistant CEM/VBL100 cells overexpressing P-glycoprotein after 72 hrs by MTT assay; type: functional, cell-based; conditions: CEM/VBL100, 72 h
[5] = tested on: HeLa; assay: Induction of survivin phosphorylation at Thr34 in human HeLa cells at 250 to 500 nM after 24 to 48 hrs by Western blot analysis
[6] = tested on: HL-60; assay: Ratio of compound IC50 to CA-4 IC50 for human HL60 cells after 72 hrs by MTT assay; type: functional
[7] = tested on: PBL; assay: Growth inhibition of PHA-stimulated human PBL after 72 hrs by MTT assay; type: functional
[8] = tested on: HeLa; assay: Downregulation of Xiap expression in human HeLa cells at 250 to 500 nM after 24 hrs by Western blot analysis; type: functional, cell-based; how it was run: as §1
[9] = tested on: HeLa; assay: Induction of apoptosis in human HeLa cells assessed as disappearance of uncleaved caspase-2 protein at 250 to 500 nM after 24 to 48 hrs by Western blot analysis; type: functional, cell-based; how it was run: as §1
[10] = tested on: HeLa; assay: Downregulation of cyclin B expression in human HeLa cells at 250 to 500 nM after 48 hrs by Western blot analysis; type: functional, cell-based; how it was run: as §1
[11] = tested on: A549; assay: Antiproliferative activity against human A549 cells after 72 hrs by MTT assay; type: functional, cell-based; conditions: A549, 72 h
[12] = tested on: HeLa; assay: Downregulation of Bcl-2 expression in human HeLa cells at 250 to 500 nM after 24 to 48 hrs by Western blot analysis; type: functional, cell-based; how it was run: as §1
[13] = Inhibition of bovine brain tubulin polymerization preincubated for 15 mins by turbidimetric analysis; parameters: species or system Bos taurus
How it was run: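 Bovine brain tubulin (10 μM) in glutamate buffer preincubated with varying compound concentrations for 15 min at 30 °C, then chilled to 0 °C. GTP 0.4 mM added and mixtures warmed to 30 °C in a spectrophotometer; assembly followed by turbidity at 350 nm.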

[14] = target: T1, M-phase inducer phosphatase 3 (Homo sapiens) (UniProt P30307); assay: Induction of cdc25C phosphorylation in human HeLa cells at 250 to 500 nM after 24 to 48 hrs by Western blot analysis; type: cell-based; how it was run: as §1
T1 sequence (whole entry): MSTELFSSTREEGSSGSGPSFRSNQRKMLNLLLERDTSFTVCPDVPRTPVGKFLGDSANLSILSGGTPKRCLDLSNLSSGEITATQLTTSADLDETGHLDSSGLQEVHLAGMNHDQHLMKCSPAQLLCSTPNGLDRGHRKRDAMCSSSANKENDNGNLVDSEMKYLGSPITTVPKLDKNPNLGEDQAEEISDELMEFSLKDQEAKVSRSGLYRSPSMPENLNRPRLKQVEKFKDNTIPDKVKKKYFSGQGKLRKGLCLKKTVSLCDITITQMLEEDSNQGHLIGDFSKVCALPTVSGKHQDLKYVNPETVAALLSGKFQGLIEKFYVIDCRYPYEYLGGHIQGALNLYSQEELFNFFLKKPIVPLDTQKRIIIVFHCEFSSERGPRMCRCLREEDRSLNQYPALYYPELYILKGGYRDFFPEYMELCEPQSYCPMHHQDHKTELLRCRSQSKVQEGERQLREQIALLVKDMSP

[15] = tested on: A549; assay: Resistance ratio of IC50 for human taxol-resistant A549-T12 cells expressing tubulin mutant gene to IC50 for human A549 cells; type: functional
[16] = tested on: HeLa; assay: Induction of apoptosis in human HeLa cells assessed as ROS production; type: functional, cell-based
[17] = tested on: MCF7; assay: Antiproliferative activity against human MCF7 cells after 72 hrs by MTT assay; type: functional, cell-based; conditions: MCF7, 72 h
[18] = tested on: Jurkat; assay: Ratio of compound IC50 to CA-4 IC50 for human Jurkat cells after 72 hrs by MTT assay; type: functional
[19] = tested on: Jurkat; assay: Cell cycle arrest in human Jurkat cells assessed as accumulation of cells at G2/M phase after 24 hrs by propidium iodide staining based flow cytometric analysis; type: functional
How it was run: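 HeLa or Jurkat cells (5 × 10⁵, exponential growth) treated 24 h with 31–500 nM compound. Cells fixed in ice-cold 70% ethanol, treated with lysis buffer containing RNase A and 0.1% Triton X-100, then stained with propidium iodide. DNA content measured by flow cytometry to give phase distribution. Mean ± SEM of three independent experiments.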

IC50 [2]: 31 nM
inhibition [3]: 83%
IC50 [11]: 38.6 nM
IC50 [13]: 890 nM
Activity [14]: Active
IC50 [17]: 24.5 nM
Structure (SMILES): CCOc1ccc(-c2sc(NC)nc2-c2cc(OC)c(OC)c(OC)c2)cc1
Activity [1]: inactive
IC50 [4]: 1.2 nM
Activity [5]: Active
Ratio IC50 [6]: 2
GI50 [7]: 120 nM
Activity [8]: Active
Activity [9]: Active
Activity [10]: Active
Activity [12]: Active
Ratio IC50 [15]: 0.5
Activity [16]: Active
Ratio IC50 [18]: 0.34
Activity [19]: Dose-dependent effect
